Test [1] addresses Serotonin 2 (5-HT2) receptor (Rattus norvegicus, UniProt P30994+P08909+P14842). Put plainly: Binding affinity against 5-hydroxytryptamine 2 receptor using [3H]ketanserin as radioligand. In kind it is protein assay. The procedure, abridged: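 Rat brain tissue homogenized in 50 mM Tris-HCl, 0.5 mM Na2EDTA, 10 mM MgSO4, pH 7.4, and centrifuged twice at 30000g. Assay buffer adds 10 μM pargyline and 0.1% ascorbate.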

Test [2] addresses T1, 5-hydroxytryptamine receptor 1A (Rattus norvegicus, UniProt P19327).
T1 sequence (P19327 whole entry): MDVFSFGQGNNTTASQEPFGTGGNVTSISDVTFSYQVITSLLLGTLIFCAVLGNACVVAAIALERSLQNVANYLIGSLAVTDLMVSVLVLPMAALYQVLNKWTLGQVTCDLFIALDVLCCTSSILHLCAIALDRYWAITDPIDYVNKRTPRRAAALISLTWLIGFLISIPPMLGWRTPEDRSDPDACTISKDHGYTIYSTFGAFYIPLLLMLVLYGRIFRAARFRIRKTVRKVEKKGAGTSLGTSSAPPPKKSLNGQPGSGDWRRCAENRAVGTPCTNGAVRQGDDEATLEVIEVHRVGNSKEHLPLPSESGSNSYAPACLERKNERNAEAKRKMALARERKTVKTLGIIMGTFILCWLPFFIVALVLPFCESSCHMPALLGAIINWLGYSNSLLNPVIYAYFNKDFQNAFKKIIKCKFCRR
Put plainly: Binding affinity against 5-hydroxytryptamine 1A receptor using [3H]-8-OH-DPAT as radioligand. The procedure, abridged: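 Rat hippocampal homogenate (5 mg tissue) with [3H]-8-OH-DPAT; 10 μM 8-OH-DPAT defines nonspecific binding. Buffer: 50 mM Tris-HCl, 0.5 mM Na2EDTA, 10 mM MgSO4, pH 7.4, 10 μM pargyline, 0.1% ascorbate.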

The term Ki denotes a dissociation constant, usually derived from enzyme kinetics or from competition with a known ligand. Read a high Ki as lower affinity. Take `COc1ccc2c(c1)c(CC(C)N)cn2Cc1ccccc1` (centres undefined): the figures for the inhibition constant Ki in test [1] and in test [2] were 250 nM and > 10000 nM, respectively.
For `CCCn1cc(CC(C)N)c2cc(OC)ccc21` (centres undefined), the Ki in test [1] was 635 nM.
Take `CCCn1ccc(CC(C)N)c1` (centres undefined): the Ki in test [1] and in test [2] was > 10000 nM in each case.
For `CCCCCc1cccc2c(CC(C)N)c[nH]c12` (centres undefined), the Ki in test [1] is 140 nM; in test [2], 6850 nM.
In the same order, the values of `CCCc1cccc2c(CC(C)N)c[nH]c12` (centres undefined) are 1040 nM and 1000 nM.
On to `CCCCCCCCn1cc(CC(C)N)c2ccccc21` (centres undefined), for which the values for the Ki in test [1] and in test [2] were 280 nM and 78 nM, respectively.
In the same order, the values of `CCCCCn1cc(CC(C)N)c2ccccc21` (centres undefined) are 100 nM and 2400 nM.
In the case of `CCCCCn1ccc(CC(C)N)c1` (centres undefined), the Ki in test [1] is 5200 nM; in test [2] it was 7500 nM.
On to `COc1ccc2[nH]cc(CC(C)N)c2c1` (centres undefined), for which the Ki in test [1] was determined as 345 nM; in test [2], 7 nM.
For `CC(N)Cc1cn(Cc2ccccc2)c2ccccc12` (centres undefined), in that order: 160 nM and 30 nM.
In the same order, the values of `CCCn1cc(CC(C)N)c2ccccc21` (centres undefined) are 1550 nM and 715 nM.
For `CC(N)Cc1c[nH]c2ccccc12` (centres undefined), in test [2], the Ki was 530 nM.
For the compound `CC(N)Cc1cc[nH]c1` (centres undefined), the Ki in test [1] and in test [2] was > 10000 nM each time.

These data come from ChEMBL document CHEMBL1124981, “Binding of indolylalkylamines at 5-HT2 serotonin receptors: examination of a hydrophobic binding region” (J Med Chem, 1990).
